Consider 46 compounds from PubChem BioAssay AID743247 (Broad Institute, 2014).

The structures appear in SMILES notation. Several values for one entry are separate records, joined by “and”; a condition that tells them apart may be missing. Equal entries are not always repeated. The campaign covered roughly 350,000 compounds. About 300 (0.086%) were called active.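 The calls were made as follows: active = mean inhibition across replicates of 30% or more, regardless of how many single replicates reach that level; inconclusive = mean under 30% yet at least half of replicates reach 30%; inactive = the rest.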 The sample as a whole holds a higher share of actives than the screen did.

The assay in a line: blockers of fibronectin fibrillogenesis by fibroblasts – AH1F cells, Alexa488-fibronectin fluorescence, plate reader, primary screen (AID 743247).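 Also: positive control wells lacked labelled fibronectin entirely.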 The settings on record: Alexa488-fibronectin deposition fluorescence, overnight, at 12.6 µM, active compounds read high. An outline of the steps: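 Material: AH1F fibroblasts assembling fluorescent fibronectin matrix; amount: 10000 AH1F cells/well; medium: DMEM, 2% serum; reagent: Alexa488-fibronectin, 24 nM final in well; dosing: single compound dose, delivered by pin transfer; incubation: 1 h adhesion, overnight exposure; detection: fluorescence after three HBSS washes, excitation 485 nm, emission 525 nm; measure: fibronectin deposition inhibition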
By inhibition is commonly meant the change of the read-out against control, counted positive when it falls. Take `COCC(=O)Nc1ccc2c(c1)OC[C@@H](C)N(Cc1ccccc1C(=O)O)C[C@@H](C)[C@H](OC)CN(C)C2=O`: the inhibition is -5.62% (inactive).
To `N#C[C@H]1[C@H](c2ccccc2-c2ccc(F)cc2)[C@H](CO)N1C(=O)Cc1ccncc1` belongs -14.3% (inactive).
Next, `CC(C)NC(=O)N(C)C[C@H]1Oc2ccc(N)cc2CC(=O)N(C)C[C@H]1C`: 3.3% (inactive); `CN(C)c1ccc2c(c1)[C@H]1C[C@H](CC(=O)NCc3ccc(Cl)cc3)O[C@H](CO)[C@H]1O2`: 1.04% (inactive); `COc1cccc(-c2cnc3c(c2)C(=O)N([C@@H](C)CO)C[C@@H](C)[C@@H](CN(C)Cc2ccc(C(=O)O)cc2)O3)c1`: -19.8% (inactive).
As to `C[C@H]1CCCCO[C@H](CN(C)C(=O)Nc2ccc(F)cc2)[C@@H](C)CN([C@@H](C)CO)C(=O)c2cc(NC(=O)CCC(F)(F)F)ccc2O1`, the inhibition was 7.35% (inactive).
For `Cc1ccc(-n2ncc3c(=O)[nH]cnc32)c(C)c1`, the inhibition was -2.15% (inactive).
On to `CN(C)C(=O)c1ccc(-c2ccc([C@H]3[C@H](CO)N4C(=O)CN(C(=O)C5CCCC5)C[C@@H]34)cc2)cc1`, for which the inhibition is 0.201% (inactive).
For `CNC[C@H]1Oc2ncccc2C(=O)N(C)C[C@@H]1C`, the inhibition was 3.59% (inactive).
Consider `O=C1CCCCn2nncc2COC[C@@H](Cc2ccccc2)N1`, for which the inhibition is 5.42% (inactive).
As to `C/C(=N/NC(=O)C1COc2ccccc2O1)c1ccco1` (stereo unspecified), the inhibition was -7.65% (inactive).
Next, `C[C@@H]1CN([C@H](C)CO)C(=O)c2c(c3ccccc3n2C)-c2ccccc2CO[C@@H]1CN(C)Cc1ccccc1C(F)(F)F`: 3.35% (inactive); `CC(=O)Nc1ccc2c(c1)CC(=O)N(C)C[C@H](C)[C@H](CN(C)S(C)(=O)=O)O2`: -0.444% (inactive); `C=C(C)C[C@H]1CCn2cc(nn2)COCCNC1=O`: -4.67% (inactive).
With `CN(C)C(=O)c1ccc(-c2ccc(C3[C@@H]4CN(S(=O)(=O)c5cccc(Cl)c5)C[C@H]3N4)cc2)cc1` (stereo partly specified), the inhibition was -2.13% (inactive).
Next, `CCCN1C[C@@H](C)[C@@H](OC)CN(C)C(=O)c2cc(NC(=O)Nc3cccc(F)c3)ccc2OC[C@@H]1C`: -5.97% (inactive).
With `Cc1cccc(S(=O)(=O)N2CC[C@@H]3[C@H]2c2cc(C#Cc4ccccc4F)ccc2N[C@@H]3CO)c1`, the inhibition is 15.8% (inactive).
To `Cc1cccc(-n2ncc(Cl)c(Cl)c2=O)c1` belongs 51.7% (active).
With `C[C@H]1CN([C@@H](C)CO)C(=O)c2c(c3ccccc3n2C)-c2ccccc2CO[C@@H]1CN(C)C(=O)Nc1ccnc(N2CCOCC2)c1`, the inhibition is 4.14% (inactive).
Next, `COc1cccc(C(=O)Nc2ccc3c(c2)C(=O)N(C)[C@H]2CC[C@@H](CC(=O)N[C@H](C)c4ccccc4)O[C@H]2CO3)c1`: 1.83% (inactive).
Take `C[C@@H]1CCCCO[C@H](CN(C)C(=O)CCCN(C)C)[C@@H](C)CN([C@@H](C)CO)C(=O)c2cc(NC(=O)c3ccncc3)ccc2O1`: the inhibition was -3.34% (inactive).
Consider `CC(=O)N1C[C@@H]2C(c3ccccc3)[C@H](C1)N2Cc1ccc(F)cc1` (stereo partly specified), for which the inhibition is -14.1% (inactive) and 0.287% (inactive).
Next, `Cc1cccc(-c2ccc(C3[C@H]4CNC[C@@H]3N4S(=O)(=O)c3ccccc3F)cc2)c1` (stereo partly specified): 6.27% (inactive) and -0.776% (inactive).
On to `O=C1N[C@H](c2ccccc2)COCc2cn(nn2)CC[C@H]1Cc1cccc(Cl)c1`, for which the inhibition is -1.96% (inactive).
Consider `CCCC(=O)Nc1ccc2c(c1)OC[C@H](C)N(C(=O)CC)C[C@H](C)[C@@H](OC)CN(C)C2=O`, for which the inhibition was -4.46% (inactive).
Regarding `CC(C)NC(=O)Nc1ccc2c(c1)CC(=O)N(C)C[C@@H](C)[C@@H](CN(C)C(=O)OC(C)(C)C)O2`, the inhibition was -1.15% (inactive).
Next, `O=C(C1CCC1)N1CC(=O)N2[C@H](CO)[C@H](c3ccc(C#CCc4ccccc4)cc3)[C@@H]2C1`: -13.2% (inactive); `CC(=O)N1[C@H](CO)[C@@H](c2ccc(-c3ccc(F)cc3)cc2)[C@H]1CNC(=O)C1CC1`: -16% (inactive).
Next, `O=C1CCC(=O)N[C@H](c2ccccc2)C/C=C\CCN1`: -1.16% (inactive); `O=C(C[C@H]1CC[C@@H]2[C@H](COC[C@H](O)CN2CCC(F)(F)F)O1)NCC1CC1`: -3.5% (inactive).
Regarding `O=C1C[C@@H](c2ccccc2)C(=O)N[C@H](c2ccc(F)cc2)C/C=C\CCN1`, the inhibition is -8.29% (inactive).
To `COc1ccccc1NC(=O)N[C@H]1CC[C@H](CCNC(=O)Cc2ccccn2)O[C@@H]1CO` belongs 1.21% (inactive); to `O=C(Nc1nc(-c2ccncc2)cs1)C1COc2ccccc2O1` (stereo unspecified), 30.8% (active); to `CO[C@@H]1CN(C)C(=O)c2cc(NC(=O)C3CC3)ccc2OC[C@@H](C)N(C(=O)NC(C)C)C[C@@H]1C`, -0.851% (inactive).
Regarding `CC(C)NC(=O)Nc1cccc2c1O[C@H](CN(C)Cc1ccc3c(c1)OCO3)[C@H](C)CN([C@H](C)CO)C2=O`, the inhibition is 7.48% (inactive).
To `CN1c2ccc(-c3cccc(C#N)c3)cc2[C@H]2[C@H](CCN2S(=O)(=O)c2cccc(F)c2)[C@@H]1CO` belongs 13.8% (inactive); to `CC(C)NC(=O)N(C)C[C@@H]1OCCCC[C@H](C)Oc2ccc(NC(=O)Nc3ccccc3)cc2C(=O)N([C@H](C)CO)C[C@@H]1C`, 1.11% (inactive); to `O=C(OCC(O)C(O)COC(=O)c1ccccc1)c1ccccc1` (stereo unspecified), 2.45% (active).
To `O=C(Nc1cc(S(=O)(=O)N2CCCCC2)ccc1Cl)C1COc2ccccc2O1` (stereo unspecified) belongs 1.13% (inactive); to `O=C(c1cnccn1)N1CC(=O)N2[C@H](C1)[C@@H](c1ccc(C#CC3CCCC3)cc1)[C@@H]2CO`, 0.368% (inactive).
To `CC(C)NC(=O)N(C)C[C@H]1Oc2ccc(N)cc2C(=O)N(C)C[C@@H]1C` belongs 0.428% (inactive); to `Cc1cccc(CS(=O)(=O)c2ncc(Cl)c(C(=O)Nc3ccc(F)cc3)n2)c1`, 34.8% (active).
For the compound `C[C@@H]1CN(C)C(=O)c2cc([N+](=O)[O-])ccc2O[C@@H]1CN(C)C(=O)OC(C)(C)C`, the inhibition is -15.7% (inactive).
`O=C(C[C@H]1C[C@H]2c3cc(NC(=O)NC4CCCC4)ccc3O[C@H]2[C@@H](CO)O1)NCc1ccc(-c2ccccc2)cc1`: the inhibition was -25.6% (inactive).
Next, `C/C=C/c1ccc(C2[C@H]3CNC[C@@H]2N3CC2CCOCC2)cc1` (stereo partly specified): 3.6% (inactive); `COc1ccc(S(=O)(=O)N2C[C@H](O)COC[C@@H]3O[C@H](CC(=O)NCCN4CCCCC4)CC[C@H]32)cc1`: 4.18% (inactive).
